For one assay, the target named is SARS-CoV-2 nsp14 (Severe acute respiratory syndrome coronavirus 2, UniProt P0DTD1). Description: Radiometric nsp14 MTase activity assay. The format is biochemical.
Assay [1] deals with nsp14 (amino acids 1-527) (Severe acute respiratory syndrome coronavirus 2, UniProt P0DTD1). Description: Surface plasmon resonance binding to biotinylated nsp14. On the set-up: species or system SARS-CoV-2. In outline: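 SPR used N-terminally biotinylated nsp14 (aa 1–527) coupled on a CM5 chip, with C-terminally biotinylated SETD3 (aa 1–605) as control. Test compounds were injected at five concentrations (0.6–50 µM, or 0.06–5 µM for some) at 50 µL/min. Running buffer was HBS-EP Plus (10 mM HEPES pH 7.4, 150 mM NaCl, 2 mM EDTA, 0.005% Tween-20) with 0.5% DMSO. Contact time was 60 s and dissociation 120 s, with blank-buffer and DMSO (0.4–0.6%) corrections.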
(Surface plasmon resonance follows binding to a sensor surface in real time, without labels.)

We go through one molecule from PMC8458670 (Slas Discovery, 2022).

Broadly, the IC50 is the concentration that gives 50% inhibition. Broadly, the Kd is the constant that tells how readily two partners part at equilibrium. In turn, `Nc1ncnc2c1ncn2[C@@H]1O[C@H](CSCC[C@H](N)C(=O)O)[C@@H](O)[C@H]1O` [SAH, S-Adenosylhomocysteine] returned an IC50 on SARS-CoV-2 nsp14 of 130 ± 30 nM. Further, in assay [1], the affinity, expressed as Kd, was 140 nM.
